Calls of active or inactive are those of the source. No cut-off for these calls is given here.
What was measured:
[1] = target: T1, cAMP and cAMP-inhibited cGMP 3',5'-cyclic phosphodiesterase 10A (Mus musculus, UniProt Q8CA95); test: Inhibition of mouse PDE10A assessed as inhibition of hydrolysis of [3H]cGMP to [3H]GMP after 20 mins by scintillation counting
T1 sequence (Q8CA95 whole entry): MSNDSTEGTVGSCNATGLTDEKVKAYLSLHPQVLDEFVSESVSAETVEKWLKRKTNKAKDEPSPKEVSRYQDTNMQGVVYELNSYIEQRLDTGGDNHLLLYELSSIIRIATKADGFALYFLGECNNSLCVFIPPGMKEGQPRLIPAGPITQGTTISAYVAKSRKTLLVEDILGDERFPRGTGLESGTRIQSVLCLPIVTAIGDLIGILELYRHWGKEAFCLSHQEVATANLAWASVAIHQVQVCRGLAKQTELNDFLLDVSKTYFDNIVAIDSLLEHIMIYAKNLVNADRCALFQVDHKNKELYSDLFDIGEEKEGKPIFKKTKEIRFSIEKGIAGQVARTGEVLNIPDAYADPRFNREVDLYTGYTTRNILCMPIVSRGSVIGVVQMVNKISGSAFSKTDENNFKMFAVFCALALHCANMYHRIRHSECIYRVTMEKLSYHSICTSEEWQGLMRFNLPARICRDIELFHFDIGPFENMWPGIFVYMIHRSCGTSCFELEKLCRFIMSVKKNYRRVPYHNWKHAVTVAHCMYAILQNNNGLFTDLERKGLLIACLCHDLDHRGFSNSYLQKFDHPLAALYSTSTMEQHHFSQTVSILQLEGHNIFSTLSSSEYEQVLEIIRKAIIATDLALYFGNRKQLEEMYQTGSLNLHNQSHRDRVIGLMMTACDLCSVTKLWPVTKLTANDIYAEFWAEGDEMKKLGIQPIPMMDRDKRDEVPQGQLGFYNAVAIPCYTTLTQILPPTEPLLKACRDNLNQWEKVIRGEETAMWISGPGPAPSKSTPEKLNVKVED
In short: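 Reaction was started with mouse PDE10 (25 ng/ml final) and run 20 min at 30 °C. Stopped with yttrium silicate SPA beads, scintillation counted 1–2 h later. IC50 from curve fitting.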

Mus musculus [2] = species on record: Mus musculus; test: Selectivity ratio of IC50 for mouse PDE11A to IC50 for mouse PDE10A
In short: (§1)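 Reaction started by adding enzyme (mouse PDE10 at 25 ng/ml final); 20 min at 30 °C. Stopped with yttrium silicate SPA beads, scintillation read 1–2 h later. IC50s from curve fits; ratio of other-PDE IC50 to PDE10A IC50.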

Mus musculus [3] = species on record: Mus musculus; test: Selectivity ratio of IC50 for mouse PDE2A to IC50 for mouse PDE10A; in short: as §1
Mus musculus [4] = species on record: Mus musculus; test: Selectivity ratio of IC50 for mouse PDE7A to IC50 for mouse PDE10A; in short: as §1
[5] = Tmax in rat at 9 mg/kg, po; format: ADME, organism-based; set-up: dose 9 mg/kg, route oral; conditions: in vivo
In short: (§2)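 Rat pharmacokinetics, dosed iv at 4 mg/kg and po at 9 mg/kg.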

[6] = Clearance in rat at 4 mg/kg, iv; format: ADME, organism-based; set-up: dose 4 mg/kg, route intravenous; conditions: in vivo; in short: as §2
Mus musculus [7] = species on record: Mus musculus; test: Selectivity ratio of IC50 for mouse PDE1A to IC50 for mouse PDE10A; in short: as §1
Mus musculus [8] = species on record: Mus musculus; test: Selectivity ratio of IC50 for mouse PDE9A to IC50 for mouse PDE10A; in short: as §1
Mus musculus [9] = species on record: Mus musculus; test: Selectivity ratio of IC50 for mouse PDE8A to IC50 for mouse PDE10A; in short: as §1
[10] = Volume of distribution at steady state in rat at 4 mg/kg, iv; format: ADME, organism-based; set-up: dose 4 mg/kg, route intravenous; conditions: in vivo, read-out: Vdss; in short: as §2
[11] = Half life in rat at 4 mg/kg, iv; format: ADME, organism-based; set-up: dose 4 mg/kg, route intravenous; conditions: in vivo; in short: as §2
[12] = Cmax in rat at 9 mg/kg, po; format: ADME, organism-based; set-up: dose 9 mg/kg, route oral; conditions: in vivo; in short: as §2
Mus musculus [13] = species on record: Mus musculus; test: Selectivity ratio of IC50 for mouse PDE5A to IC50 for mouse PDE10A; in short: as §1
Mus musculus [14] = test: Behavioral effect in mouse assessed as reduction in conditioned avoidance response at 10 to 30 mg/kg, ip administered 20 mins prior testing; format: functional, organism-based
In short: (§3)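 Mice trained in a shuttle-box to avoid foot-shock after a conditional stimulus, until at least 25 avoidances in 30 trials. Dosing was ip in 30 mM H3PO4, 0.2% tween 80, 5% DMSO, 20 min before testing; controls got vehicle. Eight mice per group. Paired-sample t-test compared each animal with its vehicle-injected performance on the previous day.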

Mus musculus [15] = test: Antipsychotic activity in mouse assessed as inhibition of PCP-induced hyperlocomotion at 20 mg/kg, ip administered 20 mins prior testing; format: functional, organism-based; set-up: dose 20 mg/kg
In short: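 PCP-induced hyperlocomotion in mice: 20 mg/kg ip in 30 mM H3PO4, 0.2% tween 80, 5% DMSO, dosed 20 min before testing; PCP given ip 10 min before testing. Controls got vehicle. Normal activity range 500–1000. Eight mice per group; t-test for each interval.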

Mus musculus [16] = test: Behavioral effect in ip dosed mouse assessed as reduction in conditioned avoidance response compound administered 20 mins prior testing; format: functional, organism-based; in short: as §3
Mus musculus [17] = species on record: Mus musculus; test: Selectivity ratio of IC50 for mouse PDE4A to IC50 for mouse PDE10A; in short: as §1
Mus musculus [18] = species on record: Mus musculus; test: Selectivity ratio of IC50 for mouse PDE3A to IC50 for mouse PDE10A; in short: as §1
[19] = Oral bioavailability in rat at 9 mg/kg; format: ADME, organism-based; conditions: in vivo; in short: as §2

IC50 [1] [nM]	Compound	other results
45	COc1cc(/C=N/NC(=O)CSc2cc(C)nc3ccccc23)cc(Cl)c1OC	
8	COc1ccc2nc(C)cc(SCC(=O)N/N=C/c3cc(OC)c(OC)c(OC)c3)c2c1	Ratio IC50 (Mus musculus [2]): > 110; Ratio IC50 (Mus musculus [3]): > 110; Ratio IC50 (Mus musculus [4]): > 110; Tmax [5]: 0.25 h; clearance [6]: 55 mL/min/kg; Ratio IC50 (Mus musculus [7]): > 110; Ratio IC50 (Mus musculus [8]): > 110; Ratio IC50 (Mus musculus [9]): > 110; Vd [10]: 17.4 L/kg; half-life [11]: 11.3 h; Cmax [12]: 539 ng/mL; Ratio IC50 (Mus musculus [13]): > 110; Activity (Mus musculus [14]): Active; inhibition (Mus musculus [15]): Active; Activity (Mus musculus [16]): Dose-dependent effect; Ratio IC50 (Mus musculus [17]): > 110; Ratio IC50 (Mus musculus [18]): > 110; bioavailability [19]: 21%
49	COc1ccc(/C=N/NC(=O)CSc2cc(C)nc3ccccc23)cc1OC	
860	COc1cc(/C=N/NC(=O)CSc2ccc(OC(F)(F)F)cc2)cc(OC)c1OC	
30	COc1cc(/C=N/NC(=O)CSc2cc(C)nc3ccccc23)cc(Br)c1OC	
100	COc1cc(/C=N/NC(=O)CSc2ccc([N+](=O)[O-])c3ccccc23)cc(OC)c1OC	
28	COc1cc(/C=N/NC(=O)CSc2ccnc3cc(Cl)ccc23)cc(OC)c1OC	
24	COc1cc(/C=N/NC(=O)CSc2ccnc3ccccc23)cc(OC)c1OC	
11	COc1cc(/C=N/NC(=O)CSc2cc(C)nc3ccccc23)cc(C#N)c1OC	
10	COc1cc(/C=N/NC(=O)CSc2cc(C)nc3ccccc23)cc(OC)c1OC	
190	COc1cc(/C=N/NC(=O)CSc2cccc3cccnc23)cc(OC)c1OC	
260	COc1cc(/C=N/NC(=O)CSc2ccc(-c3ccccc3)cc2)cc(OC)c1OC	
660	COc1ccccc1SCC(=O)N/N=C/c1cc(OC)c(OC)c(OC)c1	
140	COc1cc(/C=N/NC(=O)CSc2ccc3ccccc3n2)cc(OC)c1OC	
1070	COc1cc(/C=N/NC(=O)CSc2ccncn2)cc(OC)c1OC	
14	COc1cc(/C=N/NC(=O)CSc2cc(C)nc3ccccc23)cc(OC)c1C#N	
550	COc1cc(/C=N/NC(=O)CSc2ccncc2)cc(OC)c1OC	
51	COc1cc(/C=N/NC(=O)CSc2cc(C)nc3ccccc23)cc(F)c1OC	
360	COc1cc(/C=N/NC(=O)CN(C)c2cc(C)nc3ccccc23)cc(OC)c1OC	
4.8	COc1cc(/C=N/NC(=O)CSc2cc(C)nc3ccccc23)cc(OC)c1Br	

Continued, compound first:

Compound	IC50 [1] [nM]	other results
COc1cc(/C=N/NC(=O)CSc2cc(C)nc3ccccc23)ccc1Br	93	
COc1ccc(/C=N/NC(=O)CSc2cc(C)nc3ccccc23)cc1OC(C)C	660	
COc1ccc(/C(C)=N/NC(=O)CSc2cc(C)nc3ccccc23)cc1OC	180	
COc1ccc(/C=N/NC(=O)COc2cc(C)nc3ccccc23)cc1OC	1600	
COc1ccc(/C=N/NC(=O)CSc2cc(C)nc3ccccc23)cc1C(F)(F)F	420	
COc1ccc(/C=N/NC(=O)CNc2cc(C)nc3ccccc23)cc1OC	8000	
COc1cc(/C=N/NC(=O)CSc2cc(C)nc3ccccc23)ccc1F	190	
COc1ccc(/C=N/NC(=O)CSc2cc(C)nc3ccccc23)cc1OC(F)(F)F	1700	
COc1cc(/C=N/NC(=O)CSc2cc(C)nc3ccccc23)cc(OC)c1	150	
Cc1cc(SCC(=O)N/N=C/c2ccc(OC(F)F)c(OC(F)F)c2)c2ccccc2n1	310	
COc1cc(/C=N/NC(=O)CSc2cc(C)nc3ccccc23)ccc1Cl	87	
COc1ccc(/C=N/NC(=O)CSc2cc(C)nc3ccccc23)c(Cl)c1OC	4600	
CCOc1cc(/C=N/NC(=O)CSc2cc(C)nc3ccccc23)ccc1OC	260	
COc1cccc(/C=N/NC(=O)CSc2cc(C)nc3ccccc23)c1	1200	
COc1ccc(/C=N/NC(=O)CSc2cc(C)nc3ccccc23)c(Br)c1OC	4800	
COc1ccc(/C=N/NC(=O)CSc2cc(C)nc3ccccc23)cc1Cl	220	
COc1ccc(/C=N/NC(=O)CSc2cc(C)nc3ccccc23)cc1F	620	
COc1cc(Br)c(/C=N/NC(=O)CSc2cc(C)nc3ccccc23)cc1OC	77	
COc1cc(/C=N/N(C)C(=O)CSc2cc(C)nc3ccccc23)cc(OC)c1OC	26	
COc1cc(/C=N/NC(=O)CSc2cc(C)nc3ccccc23)ccc1C#N	160	
COc1cc(/C=N/NC(=O)CSc2cc(C)nc3ccccc23)ccc1C(F)(F)F	250	
COc1cc(/C=N/NC(=O)CSc2cc(C)nc3ccccc23)ccc1C	100	
COc1cc(F)c(/C=N/NC(=O)CSc2cc(C)nc3ccccc23)cc1OC	190	
COc1ccc(/C=N/NC(=O)CSc2cc(C)nc3ccccc23)cc1	1400	
COc1cc(Cl)c(/C=N/NC(=O)CSc2cc(C)nc3ccccc23)cc1OC	200	

Reference: ChEMBL document CHEMBL1799961, “N-Acylhydrazones as inhibitors of PDE10A” (Bioorg Med Chem Lett, 2011)
